Reference: ChEMBL document CHEMBL4007508, “Discovery and Pre-Clinical Characterization of Third-Generation 4-H Heteroaryldihydropyrimidine (HAP) Analogues as Hepatitis B Virus (HBV) Capsid Inhibitors” (J Med Chem, 2017)
≈ marks a conversion by molar mass, not a printed value.

Assays:
[1] = tested on: Hepatitis B virus; assay: Antiviral activity against HBV infected in human HepG2(2.2.15) cells assessed as decrease in HBV genome replication after 5 days by qPCR method; assay type: functional, cell-based; settings: HepG2 2.2.15, 120 h
How it was run: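 HepG2.2.15 cells (stable HBV genome, Hep G2-derived; DMEM-F12, 10% FBS, penicillin/streptomycin, 0.5 mg/mL G418) seeded 3 × 10^4/well, incubated overnight at 37 °C. Compounds serially half-log diluted in DMSO, then in medium; final DMSO 0.5%. HBV DNA extracted and quantified by qPCR.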

[2] = Cytotoxicity against HBV infected human HepDE19 cells assessed as decrease in cell viability after 5 days by CCK8 assay; assay type: cell-based
How it was run: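 Tetracycline-inducible HBV HepDE19 cells seeded 5 × 10^3/well and treated with compounds. After 5 days, viability read by CCK-8 (2 h, 37 °C; absorbance 450 and 630 nm).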

[3] = Selectivity index, ratio of CC50 for HBV infected human HepDE19 cells to EC50 for HBV infected in human HepG2(2.2.15) cells
How it was run: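 Selectivity index calculated as CC50 (HepDE19, CCK-8 viability after 5 days) divided by EC50 (HBV DNA reduction in HepG2.2.15 cells, qPCR).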

[4] = Solubility of compound in phosphate buffer at pH 6.5 after one night incubation by HPLC-UV method; assay type: physicochemical
[5] = tested on: Hepatocyte; assay: Induction of CYP3A4 mRNA expression in human primary hepatocyte after 24 hrs by real-time PCR relative to rifampicin; assay type: ADME, cell-based; set-up: concentration or dose not given beside the values; settings: hepatocytes
How it was run: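 CYP3A4 mRNA levels measured in primary human hepatocytes and expressed relative to the positive control rifampicin at 10 μM.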

[6] = molecular target: Voltage-gated inwardly rectifying potassium channel KCNH2 (Homo sapiens, UniProt Q12809); assay: (§1) Inhibition of human ERG
[7] = molecular target: hERG (KCNH2) (Homo sapiens, UniProt Q12809); assay: as §1
[8] = Apparent partition coefficient, log D of the compound at pH 7.4; assay type: physicochemical; settings: octanol/water
[9] = Acid ionization constant, pKa of the compound; assay type: physicochemical
[10] = Base ionization constant, pKa of the compound; assay type: physicochemical
[11] = Permeability of the compound at 150 uM after 18 hrs by PAMPA; assay type: physicochemical; settings: read-out: permeability
[12] = Fraction unbound in human plasma at 1000 nM after 5 hrs by LC-MS/MS analysis; assay type: ADME, cell-free
[13] = Fraction unbound in mouse plasma at 1000 nM after 5 hrs by LC-MS/MS analysis; assay type: ADME, cell-free
[14] = Half life in mouse at 1 mg/kg, iv by LC-MS/MS analysis; assay type: ADME, organism-based; settings: in vivo
How it was run: (§2)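 Single-dose mouse PK following standard procedures: IV 1 mg/kg and PO 3 mg/kg. Plasma CL, Vss, IV t1/2, PO Cmax, AUC(0−∞) in plasma (IV and PO) and liver (PO), and oral bioavailability F derived. Liver/plasma ratio uses the PO AUC(0−∞) values.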

[15] = Volume of distribution at steady state in mouse at 1 mg/kg, iv by LC-MS/MS analysis; assay type: ADME, organism-based; settings: in vivo, read-out: Vdss; how it was run: as §2
[16] = Cmax in mouse at 3 mg/kg, po by LC-MS/MS analysis; assay type: ADME, organism-based; set-up: dose 3 mg/kg, route oral; settings: in vivo; how it was run: as §2
[17] = AUC (0 to infinity) in mouse plasma at 3 mg/kg, po by LC-MS/MS analysis; assay type: ADME, organism-based; set-up: dose 3 mg/kg, route oral, time infinity; how it was run: as §2
[18] = AUC (0 to infinity) in mouse liver at 3 mg/kg, po by LC-MS/MS analysis; assay type: ADME, organism-based; set-up: dose 3 mg/kg, time infinity, route oral; how it was run: as §2
[19] = Ratio of AUC (0 to infinity) in mouse liver at 3 mg/kg, po to AUC (0 to infinity) in mouse plasma at 3 mg/kg, po by LC-MS/MS analysis; assay type: ADME, organism-based; settings: liver and plasma, read-out: Ratio AUC; how it was run: as §2
[20] = tested on: Salmonella typhimurium; assay: Mutagenicity in Salmonella typhimurium by Ames test; assay type: toxicity; settings: salmonella enterica subsp. enterica serovar typhimurium
[21] = molecular target: T1, Cytochrome P450 3A4 (Homo sapiens, UniProt P08684); assay: Inhibition of CYP3A4 (unknown origin); assay type: ADME
How it was run: (§3)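 CYP inhibition IC50 measured in a panel of five enzymes: CYP3A4, 2D6, 2C9, 2C19 and 1A2.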

[22] = molecular target: Cytochrome P450 2D6 (Homo sapiens, UniProt P10635); assay: Inhibition of CYP2D6 (unknown origin); assay type: ADME; how it was run: as §3
[23] = molecular target: Cytochrome P450 2C9 (Homo sapiens, UniProt P11712); assay: Inhibition of CYP2C9 (unknown origin); assay type: ADME; how it was run: as §3
[24] = molecular target: Cytochrome P450 2C19 (Homo sapiens, UniProt P33261); assay: Inhibition of CYP2C19 (unknown origin); assay type: ADME; how it was run: as §3
[25] = molecular target: T2, Cytochrome P450 1A2 (Homo sapiens, UniProt P05177); assay: Inhibition of CYP1A2 (unknown origin); assay type: ADME; how it was run: as §3
T2 sequence (P05177 whole entry): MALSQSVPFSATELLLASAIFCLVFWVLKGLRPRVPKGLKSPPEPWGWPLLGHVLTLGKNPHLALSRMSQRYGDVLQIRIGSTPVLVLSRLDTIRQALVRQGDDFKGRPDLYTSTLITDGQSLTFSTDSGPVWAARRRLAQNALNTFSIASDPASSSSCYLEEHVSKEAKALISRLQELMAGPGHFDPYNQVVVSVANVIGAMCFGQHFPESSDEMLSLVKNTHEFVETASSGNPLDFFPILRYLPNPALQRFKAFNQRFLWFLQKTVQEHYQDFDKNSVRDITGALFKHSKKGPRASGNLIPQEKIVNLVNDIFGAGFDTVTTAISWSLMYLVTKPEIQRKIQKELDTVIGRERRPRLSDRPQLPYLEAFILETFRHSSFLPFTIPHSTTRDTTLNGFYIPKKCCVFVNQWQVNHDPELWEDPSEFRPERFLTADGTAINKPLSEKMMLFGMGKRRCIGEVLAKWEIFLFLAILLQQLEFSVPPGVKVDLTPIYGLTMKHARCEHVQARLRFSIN

[26] = molecular target: T1, Cytochrome P450 3A4; assay: Time dependent inhibition of CYP3A4 (unknown origin); assay type: ADME
[27] = Plasma clearance in mouse at 1 mg/kg, iv by LC-MS/MS analysis; assay type: ADME, organism-based; how it was run: as §2
[28] = AUC (0 to infinity) in mouse at 1 mg/kg, iv by LC-MS/MS analysis; assay type: ADME, organism-based; set-up: dose 1 mg/kg, time infinity, route intravenous; settings: in vivo; how it was run: as §2
[29] = Oral bioavailability in mouse at 3 mg/kg, by LC-MS/MS analysis; assay type: ADME, organism-based; settings: in vivo; how it was run: as §2

T1 sequence (P08684 whole entry): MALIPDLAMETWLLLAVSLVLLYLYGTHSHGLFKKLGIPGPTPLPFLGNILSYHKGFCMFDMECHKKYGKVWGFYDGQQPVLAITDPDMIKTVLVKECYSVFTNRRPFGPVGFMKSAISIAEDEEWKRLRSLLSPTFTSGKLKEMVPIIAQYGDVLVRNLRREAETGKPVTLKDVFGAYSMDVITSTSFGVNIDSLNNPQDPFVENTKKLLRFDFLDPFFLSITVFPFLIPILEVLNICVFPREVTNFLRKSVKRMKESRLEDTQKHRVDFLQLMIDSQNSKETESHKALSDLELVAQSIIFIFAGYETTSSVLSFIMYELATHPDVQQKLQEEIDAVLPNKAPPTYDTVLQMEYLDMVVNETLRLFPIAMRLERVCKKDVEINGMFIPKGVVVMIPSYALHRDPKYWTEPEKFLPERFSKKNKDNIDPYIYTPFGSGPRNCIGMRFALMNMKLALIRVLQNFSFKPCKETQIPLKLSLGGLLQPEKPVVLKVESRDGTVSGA
Chain of Voltage-gated inwardly rectifying potassium channel KCNH2 (Q12809 whole entry): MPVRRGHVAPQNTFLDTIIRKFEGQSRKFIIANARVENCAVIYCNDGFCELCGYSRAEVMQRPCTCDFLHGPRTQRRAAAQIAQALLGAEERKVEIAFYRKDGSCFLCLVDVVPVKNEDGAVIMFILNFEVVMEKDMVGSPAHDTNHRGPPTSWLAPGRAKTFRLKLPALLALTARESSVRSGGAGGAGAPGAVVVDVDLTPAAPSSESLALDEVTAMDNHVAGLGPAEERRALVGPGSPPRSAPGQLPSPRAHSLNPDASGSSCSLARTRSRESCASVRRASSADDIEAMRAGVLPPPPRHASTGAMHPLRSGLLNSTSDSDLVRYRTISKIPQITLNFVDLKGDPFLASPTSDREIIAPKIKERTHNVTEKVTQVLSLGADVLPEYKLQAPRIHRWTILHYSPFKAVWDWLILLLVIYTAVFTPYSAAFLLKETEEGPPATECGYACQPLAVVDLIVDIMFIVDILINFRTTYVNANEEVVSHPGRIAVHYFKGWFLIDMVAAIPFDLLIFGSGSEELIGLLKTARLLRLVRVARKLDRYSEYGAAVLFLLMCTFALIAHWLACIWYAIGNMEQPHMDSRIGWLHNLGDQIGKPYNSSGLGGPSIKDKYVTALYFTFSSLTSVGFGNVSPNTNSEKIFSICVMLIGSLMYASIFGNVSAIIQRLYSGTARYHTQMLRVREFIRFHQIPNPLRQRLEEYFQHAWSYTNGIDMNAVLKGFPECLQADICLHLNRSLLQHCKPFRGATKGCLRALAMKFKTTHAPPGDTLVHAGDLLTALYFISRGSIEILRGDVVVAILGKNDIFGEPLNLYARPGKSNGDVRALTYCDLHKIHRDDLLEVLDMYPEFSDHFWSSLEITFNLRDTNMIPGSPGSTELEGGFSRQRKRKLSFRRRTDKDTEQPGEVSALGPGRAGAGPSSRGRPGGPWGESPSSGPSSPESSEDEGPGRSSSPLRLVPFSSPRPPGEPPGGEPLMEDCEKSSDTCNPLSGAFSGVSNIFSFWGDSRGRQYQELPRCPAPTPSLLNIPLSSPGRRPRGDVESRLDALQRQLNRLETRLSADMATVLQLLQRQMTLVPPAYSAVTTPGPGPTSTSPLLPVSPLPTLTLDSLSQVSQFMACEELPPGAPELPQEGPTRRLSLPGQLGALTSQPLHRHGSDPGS
Chain of hERG (KCNH2) (Q12809 whole entry): as above
Chain of Cytochrome P450 2C19 (P33261 whole entry): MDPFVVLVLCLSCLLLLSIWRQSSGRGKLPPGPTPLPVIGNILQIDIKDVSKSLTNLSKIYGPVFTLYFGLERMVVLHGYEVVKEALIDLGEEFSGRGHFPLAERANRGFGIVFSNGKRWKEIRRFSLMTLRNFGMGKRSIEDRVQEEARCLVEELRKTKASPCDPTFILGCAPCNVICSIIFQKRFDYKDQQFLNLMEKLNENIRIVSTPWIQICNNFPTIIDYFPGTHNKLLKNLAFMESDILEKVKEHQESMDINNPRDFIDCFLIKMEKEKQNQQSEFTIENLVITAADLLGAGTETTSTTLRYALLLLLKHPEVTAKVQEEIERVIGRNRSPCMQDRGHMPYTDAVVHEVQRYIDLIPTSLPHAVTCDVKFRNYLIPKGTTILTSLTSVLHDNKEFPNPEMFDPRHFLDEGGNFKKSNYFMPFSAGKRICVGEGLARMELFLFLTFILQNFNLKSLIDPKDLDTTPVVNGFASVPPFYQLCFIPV
Chain of Cytochrome P450 2D6 (P10635 whole entry): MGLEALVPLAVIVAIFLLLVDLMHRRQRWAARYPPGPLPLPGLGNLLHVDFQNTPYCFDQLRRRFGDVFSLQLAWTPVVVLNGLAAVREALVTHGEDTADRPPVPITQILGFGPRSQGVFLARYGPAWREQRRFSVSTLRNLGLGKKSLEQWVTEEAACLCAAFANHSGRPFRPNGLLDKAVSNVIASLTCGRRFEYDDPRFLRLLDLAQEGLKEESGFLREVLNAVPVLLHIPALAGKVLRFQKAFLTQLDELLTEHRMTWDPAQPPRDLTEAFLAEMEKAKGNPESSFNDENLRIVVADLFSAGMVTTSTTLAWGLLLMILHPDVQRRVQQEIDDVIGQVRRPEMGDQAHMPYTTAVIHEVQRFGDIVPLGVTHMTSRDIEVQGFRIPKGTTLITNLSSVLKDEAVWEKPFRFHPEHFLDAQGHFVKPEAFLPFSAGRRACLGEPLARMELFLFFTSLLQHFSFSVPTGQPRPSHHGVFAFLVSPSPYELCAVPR
Chain of Cytochrome P450 2C9 (P11712 whole entry): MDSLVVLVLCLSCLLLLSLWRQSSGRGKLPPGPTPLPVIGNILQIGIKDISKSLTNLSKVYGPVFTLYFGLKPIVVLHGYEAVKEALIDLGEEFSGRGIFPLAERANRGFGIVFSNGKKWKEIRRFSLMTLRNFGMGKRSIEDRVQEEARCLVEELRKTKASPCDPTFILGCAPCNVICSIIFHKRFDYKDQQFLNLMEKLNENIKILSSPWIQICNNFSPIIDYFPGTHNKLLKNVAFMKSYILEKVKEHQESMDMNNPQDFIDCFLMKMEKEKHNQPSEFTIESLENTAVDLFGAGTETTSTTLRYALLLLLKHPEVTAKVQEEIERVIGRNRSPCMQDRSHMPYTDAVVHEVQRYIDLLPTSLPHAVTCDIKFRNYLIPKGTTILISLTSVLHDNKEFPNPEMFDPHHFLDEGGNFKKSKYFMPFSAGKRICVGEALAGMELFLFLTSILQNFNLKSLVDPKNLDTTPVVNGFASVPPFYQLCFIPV

Structure (SMILES): COC(=O)C1=C(CN2CCSCC2C(=O)O)NC(c2nccs2)=N[C@H]1c1ccc(F)cc1Cl (single isomer, unassigned)
- EC50 [1]: 0.038 µM
- CC50 at 120 h [2]: 60 µM
- Ratio CC50/EC50 [3]: 1579
- solubility [4]: 584 µg/mL (≈ 1140 µM)

Structure (SMILES): COC(=O)C1=C(CN2CCOC[C@H]2C(=O)O)NC(c2nc(C(F)(F)F)cs2)=N[C@H]1c1ccc(F)cc1Cl
- EC50 [1]: 0.003 µM
- CC50 at 120 h [2]: > 100 µM
- Ratio CC50/EC50 [3]: >33333
- Activity [5]: 72%

Structure (SMILES): COC(=O)C1=C(CN2CCOC[C@H]2C(N)=O)NC(c2nccs2)=N[C@H]1c1ccc(F)cc1Cl
- EC50 [1]: 0.003 µM
- CC50 at 120 h [2]: > 100 µM
- Ratio CC50/EC50 [3]: >33333
- solubility [4]: 205 µg/mL (≈ 415 µM)

Structure (SMILES): COC(=O)C1=C(CN2CCOC[C@H]2C(=O)O)N=C(c2nccs2)N[C@H]1c1ccc(F)cc1Cl
- CC50 at 120 h [2]: > 100 µM
- solubility [4]: > 666 µg/mL
- inhibition (INH) [6]: Not Active
- IC20 [7]: > 10 µM
- logD [8]: 0.06
- pKa [9]: 1.8
- pKa [10]: 5.8
- Papp at 18 h, 150 µM [11]: 1.4 ×10⁻⁶ cm/s
- fraction unbound at 5 h, 1 µM [12]: 0.057
- fraction unbound at 5 h, 1 µM [13]: 0.074
- half-life [14]: 1.5 h
- Vd [15]: 2.5 L/kg
- Cmax [16]: 413 ng/mL
- AUC(0-inf) [17]: 962 ng·h/mL
- AUC(0-inf) [18]: 11800 ng·h/mL
- Kp [19]: 12.3
- Activity [20]: Non-Toxic
- IC50 [21]: > 50 µM
- IC50 [22]: > 50 µM
- IC50 [23]: > 50 µM
- IC50 [24]: > 50 µM
- IC50 [25]: > 50 µM
- TDI [26]: Not Active
- Activity [5]: 111%

Structure (SMILES): CCOC(=O)C1=C(CN2CCOC[C@H]2C(=O)O)NC(c2nccs2)=N[C@H]1c1cccc(F)c1Cl
- EC50 [1]: 0.0008 µM
- CC50 at 120 h [2]: > 100 µM
- Ratio CC50/EC50 [3]: 125000
- solubility [4]: > 679 µg/mL
- logD [8]: 0.42
- pKa [9]: 1.8
- pKa [10]: 5.7
- Papp at 18 h, 150 µM [11]: 3.3 ×10⁻⁶ cm/s
- fraction unbound at 5 h, 1 µM [12]: 0.02
- fraction unbound at 5 h, 1 µM [13]: 0.022
- half-life [14]: 3 h
- Vd [15]: 4.1 L/kg
- clearance [27]: 66 mL/min/kg
- Cmax [16]: 783 ng/mL
- AUC(0-inf) [28]: 253 ng·h/mL
- AUC(0-inf) [17]: 624 ng·h/mL
- bioavailability [29]: 82%
- AUC(0-inf) [18]: 2000 ng·h/mL
- Kp [19]: 3.2
- Activity [5]: 144%

Structure (SMILES): COC(=O)C1=C(CN2CCOC[C@H]2CNS(C)(=O)=O)NC(c2nccs2)=N[C@H]1c1ccc(F)cc1Cl
- EC50 [1]: 0.004 µM
- CC50 at 120 h [2]: 88 µM
- Ratio CC50/EC50 [3]: 22000
- solubility [4]: 48 µg/mL (≈ 86 µM)

Structure (SMILES): COC(=O)C1=C(CN2CCOC[C@H]2CC(=O)O)NC(c2nccs2)=N[C@H]1c1ccc(F)cc1Cl
- EC50 [1]: 0.6 µM
- CC50 at 120 h [2]: > 100 µM
- Ratio CC50/EC50 [3]: >167
- solubility [4]: > 638 µg/mL
